One may read the AUC(0-t) as exposure summed from dosing to a finite time, without extrapolation to infinity. Usually Tmax stands for the time from dosing to the highest level. Usually IC50 stands for the point on the concentration scale where inhibition reaches its midpoint. As a reminder, the half-life is how long it takes for the measured level to halve. In general, solubility refers to the concentration that dissolves in the medium under given conditions. By AUC(0-inf) is commonly meant total exposure, with the tail of the curve extrapolated. The term clearance denotes the volume of plasma or blood freed of the substance per unit of time.

Converted amounts (≈) assume the structure as drawn.

Consider one molecule from ChEMBL document CHEMBL4725355, “Design, Synthesis, and Preclinical Evaluation of 3-Methyl-6-(5-thiophenyl)-1,3-dihydro-imidazo[4,5-b]pyridin-2-ones as Selective GluN2B Negative Allosteric Modulators for the Treatment of Mood Disorders” (J Med Chem, 2020).

The nature of series [1]: AUC (0 to 24 hrs) in Sprague-Dawley rat at 250 mg/kg, po administered via gavage after 24 hrs using nanosuspension formulation by LC-MS/MS analysis. The class given is ADME, organism-based. Also on record: route oral, dose 250 mg/kg, time <=24. The conditions noted are these: in vivo. The method in brief: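 Single oral gavage dose to male Sprague Dawley rats, 3 per dose level. Vehicles were a standard suspension in 5% HPMC (125, 250, 500 or 1000 mg/kg) or a nanosuspension (API:polymer 4:1), with stock diluted in vehicle on the day of dosing (100, 250 or 500 mg/kg). Blood was sampled at time points from 0.5 to 24 h.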

Series [2] can be described thus: Tmax in Sprague-Dawley rat at 500 mg/kg, po administered via gavage after 24 hrs using nanosuspension formulation by LC-MS/MS analysis. It counts as ADME, organism-based. The conditions noted are these: in vivo. The method in brief:
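Single oral gavage of a nanosuspension (API:polymer 4:1), diluted with vehicle on the dosing day, at 100, 250 or 500 mg/kg to male Sprague Dawley rats, 3 per dose. Plasma was sampled from 0.5 to 24 h.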

The target in a further series is T1, Cytochrome P450 1A2 (Homo sapiens, UniProt P05177).
T1 sequence (P05177 whole entry): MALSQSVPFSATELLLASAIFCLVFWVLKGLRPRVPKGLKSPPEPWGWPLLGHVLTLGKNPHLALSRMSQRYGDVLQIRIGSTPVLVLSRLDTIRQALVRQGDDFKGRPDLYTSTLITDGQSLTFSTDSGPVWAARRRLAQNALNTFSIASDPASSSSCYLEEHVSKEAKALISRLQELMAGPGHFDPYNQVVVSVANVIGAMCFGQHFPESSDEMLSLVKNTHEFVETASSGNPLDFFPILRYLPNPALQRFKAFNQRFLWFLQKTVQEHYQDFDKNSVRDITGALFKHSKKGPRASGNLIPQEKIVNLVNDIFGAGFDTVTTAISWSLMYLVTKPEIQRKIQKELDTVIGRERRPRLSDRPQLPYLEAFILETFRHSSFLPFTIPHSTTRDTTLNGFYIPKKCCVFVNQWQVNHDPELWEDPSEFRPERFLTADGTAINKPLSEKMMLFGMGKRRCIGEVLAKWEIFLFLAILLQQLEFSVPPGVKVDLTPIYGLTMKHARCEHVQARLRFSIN
The series is described as follows: Inhibition of CYP1A2 in human liver microsomes using phenacetin as substrate measured after 15 mins by LC-MS/MS analysis. The class given is ADME. The method in brief: (§1)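 Human liver microsomes incubated with isoform-specific probe substrates and the test compound at concentrations up to 20 µM. IC50 derived from inhibition of metabolite formation; mean of two independent experiments, with known specific inhibitors as positive controls.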
For orientation: Liver microsomes are a subcellular fraction often used to study metabolism.

The nature of series [3]: Metabolic stability in human liver microsomes assessed as extraction ratio at 1 uM after 5 to 60 mins in presence of NADPH by LC-MS/MS analysis. It counts as ADME, Microsome. The conditions noted are these: time 5-60 min, read-out: ERH. The method in brief:
(§2)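 Human and rat liver microsomes, run in duplicate; stability reported as microsomal extraction ratio.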

The target in a further series is Cytochrome P450 2C19 (Homo sapiens, UniProt P33261). Nature of the series: Inhibition of CYP2C19 in human liver microsomes using S-mephenytoin as substrate measured after 15 mins by LC-MS/MS analysis. The class given is ADME. The method in brief:
as §1

A short description of series [4]: Half life in monkey at 0.5 mg/kg, po by LC-MS/MS analysis. The conditions noted are these: rhesus monkey, in vivo. It counts as ADME, organism-based, Macaca mulatta.
Series [5] can be described thus: Tmax in Sprague-Dawley rat at 500 mg/kg, po administered via gavage after 24 hrs using HPMC formulation by LC-MS/MS analysis. It counts as ADME, organism-based. The conditions noted are these: in vivo. The method in brief: (§3)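 Single oral gavage of a 5% HPMC suspension at 125, 250, 500 or 1000 mg/kg to male Sprague Dawley rats, 3 per group. Plasma was sampled at 6 time points from 0.5 to 24 h.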

Series [6] is described as follows: Solubility of compound in simulated gastric fluid at pH 1.2 measured after 3 days. The conditions noted are these: time 3 day. It counts as physicochemical. In outline: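 Solubility in aqueous buffer at pH 2 and pH 7, and in simulated gastric and intestinal fluids.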
The nature of series [7]: Drug level in Sprague-Dawley rat brain hippocampus at 0.03 mg/kg, iv after 60 min by LC-MS/MS analysis. The class given is ADME, organism-based. The conditions noted are these: read-out: Drug uptake. In outline: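 Single i.v. dose of 0.03 mg/kg in 50% (w/v) PEG/water, pH 7.4; rats n=3 per group, killed at 5, 10, 30, 60 and 120 min. Cerebellum, cortex, striatum and hippocampus dissected, weighed and homogenized; drug quantified by LC-MS/MS and normalized to tissue weight. P<0.05 taken as significant versus cerebellum.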

Series [8] in a line: AUC (infinity) in Sprague-Dawley rat at 0.5 mg/kg, iv or 2.5 mg/kg, po using 1:1 PEG-400/water formulation by LC-MS/MS analysis. The class given is ADME, organism-based. The conditions noted are these: in vivo. Also on record: dose 2.5 mg/kg. The method in brief:
(§4)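 Rat IV/PO PK at 0.5 mg/kg IV and 2.5 mg/kg PO, dosed in 1:1 PEG400/water, n=3.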

Series [9] is described as follows: AUC (infinity) in Sprague-Dawley rat at 0.5 mg/kg, iv by LC-MS/MS analysis. The class given is ADME, organism-based. Also on record: route intravenous, time infinity, dose 0.5 mg/kg. The conditions noted are these: in vivo. In outline: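 Rat PK with IV and PO dosing, n=3. The usual doses were 0.5 mg/kg IV and 2.5 mg/kg PO in 20% HP-β-CD. One compound was instead given at 0.1 mg/kg IV and 0.5 mg/kg PO.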

The nature of series [10]: Clearance in Sprague-Dawley rat at 0.5 mg/kg, iv using 1:1 PEG-400/water formulation by LC-MS/MS analysis. It counts as ADME, organism-based. The conditions noted are these: in vivo. In outline: as §4
Series [11] can be described thus: Clearance in monkey at 0.1 mg/kg, iv by LC-MS/MS analysis. The class given is ADME, organism-based, Macaca mulatta. The conditions noted are these: rhesus monkey, in vivo.
Series [12] in a line: Metabolic stability in rat liver microsomes assessed as extraction ratio at 1 uM after 5 to 60 mins in presence of NADPH by LC-MS/MS analysis. It counts as ADME, Microsome. The conditions noted are these: time 5-60 min, read-out: ERH. The method in brief: as §2
Series [13] in a line: Negative allosteric modulation of human GluN1a/GluN2C receptor expressed in CHO cells assessed as inhibition of glutamate and glycine-induced calcium flux preincubated for 5 mins followed by glutamate and glycine addition and measured after 5 mins by calcium 5 dye based FLIPR assay. It counts as cell-based. In outline:
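Tet-On CHO T-Rex cells expressing hGluN1a with GluN2A, 2B, 2C or 2D, plated at 20,000 cells/well and induced 24 h before the assay in the presence of ketamine. Cells loaded 1 h at room temperature with Calcium 5 dye, pH 7.4 HEPES buffer. Compound added 5 min, then glutamate (~EC80) plus 10 µM glycine for 5 min; FLIPR fluorescence normalized to control wells. Three independent runs in duplicate (two for some).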
In general terms: Calcium flux is commonly read through the fluorescence of an indicator in the cells.

The target of another series is Cytochrome P450 2D6 (Homo sapiens, UniProt P10635). The series is described as follows: Inhibition of CYP2D6 in human liver microsomes using dextromethorphan as substrate measured after 15 mins by LC-MS/MS analysis. It counts as ADME. In outline:
as §1

A short description of series [14]: Tmax in Sprague-Dawley rat at 125 mg/kg, po administered via gavage after 24 hrs using HPMC formulation by LC-MS/MS analysis. The class given is ADME, organism-based. The conditions noted are these: in vivo. In outline:
as §3

The nature of series [15]: AUC (infinity) in monkey at 0.5 mg/kg, po by LC-MS/MS analysis. It counts as ADME, organism-based, Macaca mulatta. On the set-up: route oral, time infinity, dose 0.5 mg/kg. The conditions noted are these: rhesus monkey, in vivo.
Series [16] is described as follows: Tmax in Sprague-Dawley rat at 0.5 mg/kg, iv or 2.5 mg/kg, po using 1:1 PEG-400/water formulation by LC-MS/MS analysis. It counts as ADME, organism-based. The conditions noted are these: in vivo. The method in brief: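 Rat PK at 0.5 mg/kg i.v. and 2.5 mg/kg p.o., vehicle 1:1 PEG400/water. n=3, values given as mean ± SD.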

Sequence of Cytochrome P450 2C19 (P33261 whole entry): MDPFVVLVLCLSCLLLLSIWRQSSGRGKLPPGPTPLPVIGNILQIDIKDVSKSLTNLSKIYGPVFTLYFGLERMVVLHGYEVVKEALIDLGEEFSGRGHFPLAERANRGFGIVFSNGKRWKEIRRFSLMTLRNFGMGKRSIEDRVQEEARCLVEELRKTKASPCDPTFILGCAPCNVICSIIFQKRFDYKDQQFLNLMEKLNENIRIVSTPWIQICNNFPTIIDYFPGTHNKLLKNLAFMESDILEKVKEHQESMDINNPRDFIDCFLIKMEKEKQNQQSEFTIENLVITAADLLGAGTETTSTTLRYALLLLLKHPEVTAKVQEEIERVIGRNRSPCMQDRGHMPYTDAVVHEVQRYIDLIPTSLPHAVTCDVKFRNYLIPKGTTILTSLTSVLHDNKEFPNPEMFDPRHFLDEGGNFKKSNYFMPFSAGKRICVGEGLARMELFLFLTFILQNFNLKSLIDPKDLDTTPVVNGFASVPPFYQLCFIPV
Sequence of Cytochrome P450 2D6 (P10635 whole entry): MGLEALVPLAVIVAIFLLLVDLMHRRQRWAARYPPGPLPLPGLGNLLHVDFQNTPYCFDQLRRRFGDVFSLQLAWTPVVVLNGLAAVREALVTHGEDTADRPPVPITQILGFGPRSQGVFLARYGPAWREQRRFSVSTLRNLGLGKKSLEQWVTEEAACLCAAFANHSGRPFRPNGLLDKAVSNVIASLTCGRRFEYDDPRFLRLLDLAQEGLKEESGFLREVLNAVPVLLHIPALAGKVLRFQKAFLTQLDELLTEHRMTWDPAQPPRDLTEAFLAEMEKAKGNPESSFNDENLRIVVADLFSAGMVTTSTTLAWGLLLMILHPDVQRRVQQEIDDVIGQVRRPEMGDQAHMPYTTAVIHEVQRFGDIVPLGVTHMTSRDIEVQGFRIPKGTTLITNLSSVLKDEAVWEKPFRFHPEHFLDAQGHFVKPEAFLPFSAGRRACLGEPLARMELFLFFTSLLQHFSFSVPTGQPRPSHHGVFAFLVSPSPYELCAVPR

Consider `Cn1c(=O)n(CC(=O)N2CCC2)c2cc(-c3ccc(C(F)(F)F)s3)cnc21`, for which the AUC(0-t) in series [1] came to 86400 ng·h/mL. Besides, the Tmax in [2] worked out at 3.3 h; in series [5], 1 h; in series [14] it was 2.7 h; in [16], 1.3 h. Moreover, the IC50 on Cytochrome P450 1A2 is greater than 50 µM; against Cytochrome P450 2C19, greater than 50 µM; in series [13] it was greater than 10 µM; against Cytochrome P450 2D6, 15 µM. In addition, the hepatic extraction ratio at 1 µM was less than 0.3 in [3] and less than 0.17 in [12]. The same molecule showed a half-life in series [4] of 1 h. This molecule returned a solubility at 72 h in [6] of 4.4 µM (≈ 1.74 µg/mL). The concentration at 1 h in series [7] is 20.9 ng/mL. The AUC(0-inf) in series [8] was 1830 ng·h/mL; in series [9] it was 277 ng·h/mL; in series [15], 385 ng·h/mL. For the same molecule, the clearance was 30 mL/min/kg in series [10] and 9 mL/min/kg in [11].
